This note sets out measurements from ChEMBL document CHEMBL4007417, “Target Elucidation by Cocrystal Structures of NADH-Ubiquinone Oxidoreductase of Plasmodium falciparum (PfNDH2) with Small Molecule To Eliminate Drug-Resistant Malaria” (J Med Chem, 2017).

The source made the active and inactive calls. The calls are words filed in the database; no cut-off is given here.

Test [1] has as its system Plasmodium yoelii. Kind of test: Antimalarial activity against Plasmodium yoelii YM infected in BALB/c mouse assessed reduction in parasitemia at 30 mg/kg/day, sc for 4 days by Giemsa-staining based microscopic analysis. The class given is functional, organism-based. Summed up: (§1)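 P. yoelii-infected mice, n=3 per group. Subcutaneous injection once daily for 4 days starting at 96 h post infection. Parasitemia followed on blood-smear microscopy, with inhibition measured at 24 h post treatment. Cure time taken as the minimum period to cure all mice; survival recorded at 40 days. DMSO controls included.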

Test [2] has as its system Plasmodium yoelii. Kind of test: Antimalarial activity against Plasmodium yoelii YM infected in BALB/c mouse assessed as time duration for parasite cure at 30 mg/kg, sc administered QD for 4 days starting at 96 hrs post infection by Giemsa-staining based microscopic analysis. The class given is functional. Summed up: as §1
Test [3] has as its system Plasmodium yoelii. In words: Antimalarial activity against Plasmodium yoelii YM infected in BALB/c mouse assessed as parasite growth inhibition at 30 mg/kg, sc administered QD for 4 days starting at 96 hrs post infection by Giemsa-staining based microscopic analysis. The class given is functional. The conditions noted are these: read-out: GI. An outline of the steps: as §1

In test [4] the test system is Plasmodium yoelii. In words: Antimalarial activity against Plasmodium yoelii YM infected in BALB/c mouse assessed as parasite cure level at 10 mg/kg, ip administered on days 1 post infection by Giemsa-stained microscopic analysis. Format: functional, organism-based. An outline of the steps:
(§2)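 Mice (groups of three) inoculated with 1×10^6 P. yoelii parasites. Single intraperitoneal dose of 10, 30 or 90 mg/kg given 24 h after inoculation. DMSO-only untreated group included. Outcome followed by blood-smear microscopy for cure, with survival scored at 40 days post infection.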

The subject of test [5] is Plasmodium yoelii. In words: Antimalarial activity against Plasmodium yoelii YM infected in BALB/c mouse assessed as mouse survival at 30 mg/kg, sc administered QD for 4 days starting at 96 hrs post infection by Giemsa-staining based microscopic analysis. The class given is functional. An outline of the steps: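 Mice inoculated with 1×106 P. yoelii parasites. Subcutaneous dosing for 4 days starting 96 h post infection, given once daily or twice daily 8 h apart. Parasitemia followed on Giemsa-stained blood smears. Survival recorded at 40 days post infection; groups of n=3. DMSO-only mice served as untreated controls.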

The subject of test [6] is Plasmodium falciparum. In words: Antimalarial activity against chloroquine/quinine/sulfadoxine-pyrimethamine/amodiaquine-resistant asexual blood stage Plasmodium falciparum PC26 after 72 hrs by SYBR green-based fluorometric analysis. The conditions noted are these: PC26, 72 h. The class given is functional. An outline of the steps: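 Mid-ring-stage cultures (~6-10 h post-invasion) at 1% parasitemia and 2% hematocrit, in triplicate. Twofold serial dilutions from a top concentration of 100 nM. Incubated 72 h at 37 °C under 5% CO2/5% O2/90% N2. Lysis buffer containing 5×SYBR Green I added, 20 min in the dark, fluorescence read at ex 485/em 538 nm. EC50 derived.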

Test [7] concerns Plasmodium yoelii. Kind of test: Antimalarial activity against Plasmodium yoelii YM infected in BALB/c mouse assessed reduction in parasitemia at 10 mg/kg/day, sc for 4 days by Giemsa-staining based microscopic analysis. Format: functional, organism-based. An outline of the steps: as §1
Test [8] relates to Plasmodium falciparum. Kind of test: Non-competitive inhibition of Plasmodium falciparum NDH2 expressed in Escherichia coli BL21 up to 50 nM by spectrophotometric analysis.
Test [9] deals with Plasmodium yoelii. Kind of test: Antimalarial activity against Plasmodium yoelii YM infected in BALB/c mouse assessed as time duration for parasite cure at 10 mg/kg, sc administered BID for 4 days starting at 96 hrs post infection, 8 hrs apart by Giemsa-staining based microscopic analysis. The class given is functional. Summed up: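 P. yoelii-infected mice, n=3 per group. Subcutaneous injection twice daily, 8 h apart, for 4 days starting at 96 h post infection. Growth inhibition read from blood smears at 24 h post treatment. Cure time taken as the minimum period to cure all mice in the group. DMSO controls included.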

Test [10] in a line: Inhibition of Plasmodium falciparum NDH2 D171R mutant expressed in Escherichia coli DH5alpha competent cells using NADH and ubiquinone-1 as substrate by spectrophotometric analysis. An outline of the steps:
(§3)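 Recombinant PfNDH2 point or double mutants assayed spectrophotometrically at 25 °C. Buffer: 50 mM MOPS pH 7.0, 150 mM NaCl, 1 mM EDTA, 0.01% Triton X-100. Substrates 50 µM NADH and 30 µM ubiquinone-1, with 0.5 nM enzyme and selected inhibitor concentrations.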

Test [11] can be described thus: Inhibition of Plasmodium falciparum NDH2 Y475R mutant expressed in Escherichia coli DH5alpha competent cells using NADH and ubiquinone-1 as substrate by spectrophotometric analysis. An outline of the steps:
as §3

For test [12], the system named is Plasmodium falciparum. In words: Synergistic antimalarial activity against Plasmodium falciparum in presence of quinine. The class given is functional. Summed up:
(§4)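 In vitro drug interaction analyses with other antimalarials against P. falciparum. Experiments repeated three times; error bars s.e.m.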

The test system of test [13] is Plasmodium falciparum. Kind of test: Binding affinity to Plasmodium falciparum NDH2 expressed in Escherichia coli BL21 assessed as reduction in NADH Kd by SPR assay. In general terms: In SPR one partner is held on a chip, and binding of the other changes the refractive index at the surface.
Test [14] can be described thus: Inhibition of Plasmodium falciparum NDH2 N92R/S497R double mutant expressed in Escherichia coli DH5alpha competent cells using NADH and ubiquinone-1 as substrate by spectrophotometric analysis. Summed up:
as §3

A short description of test [15]: Inhibition of Plasmodium falciparum NDH2 S497R mutant expressed in Escherichia coli DH5alpha competent cells using NADH and ubiquinone-1 as substrate by spectrophotometric analysis. Summed up:
as §3

Test [16] is described as follows: Inhibition of Plasmodium falciparum NDH2 N92R mutant expressed in Escherichia coli DH5alpha competent cells using NADH and ubiquinone-1 as substrate by spectrophotometric analysis. An outline of the steps:
as §3

Test [17] concerns Plasmodium yoelii. In words: Antimalarial activity against Plasmodium yoelii YM infected in BALB/c mouse assessed as time duration for parasite cure at 10 mg/kg, sc administered QD for 4 days starting at 96 hrs post infection by Giemsa-staining based microscopic analysis. Format: functional. Summed up:
as §1

A short description of test [18]: Binding affinity to Plasmodium falciparum NDH2 expressed in Escherichia coli BL21 assessed as NADH Kd by SPR assay (reference value: 5.22 uM).
For test [19], the system named is Plasmodium falciparum. Kind of test: Synergistic antimalarial activity against Plasmodium falciparum in presence of dihydroartemisinin. Format: functional. Summed up: as §4
Test [20] relates to Plasmodium yoelii. In words: Antimalarial activity against Plasmodium yoelii YM infected in BALB/c mouse assessed as parasite cure level at 10 to 90 mg/kg, ip administered on days 1 post infection by Giemsa-stained microscopic analysis. The class given is functional, organism-based. Summed up: as §2
The nature of test [21]: Inhibition of Plasmodium falciparum wild type NDH2 expressed in Escherichia coli BL21 using NADH and ubiquinone-1 as substrate by spectrophotometric analysis. An outline of the steps: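 Recombinant PfNDH2 activity measured spectrophotometrically at 25 °C. Buffer: 50 mM MOPS pH 7.0, 150 mM NaCl, 1 mM EDTA, 0.01% Triton X-100. Substrates 50 µM NADH and 30 µM ubiquinone-1, with 0.5 nM enzyme and selected inhibitor concentrations.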

Test [22] concerns Plasmodium falciparum. In words: Synergistic antimalarial activity against Plasmodium falciparum in presence of chloroquine. Format: functional. Summed up:
as §4

In test [23] the test system is Plasmodium yoelii. Kind of test: Antimalarial activity against Plasmodium yoelii YM infected in BALB/c mouse assessed as parasite growth inhibition at 10 mg/kg, sc administered QD for 4 days starting at 96 hrs post infection by Giemsa-staining based microscopic analysis. Format: functional. As to conditions: read-out: GI. Summed up:
as §1

Test [24] concerns Plasmodium yoelii. Kind of test: Antimalarial activity against Plasmodium yoelii YM infected in BALB/c mouse assessed as time duration for parasite cure at 5 mg/kg, sc administered QD for 4 days starting at 2 hrs post infection by Giemsa-staining based microscopic analysis. Format: functional. An outline of the steps:
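P. yoelii-infected mice, n=3 per group. Subcutaneous injection once daily for 4 days starting at 2 h post infection. Growth inhibition determined at 24 h post treatment by blood-smear microscopy. Cure time taken as the minimum period to cure all mice in the group.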

Usually EC50 stands for the concentration at which the effect is half-maximal. Lower therefore signals higher potency in that assay. As to `Cc1c(-c2ccc(Cc3ccc(SC(F)(F)F)cc3)cc2)[nH]c2cccc(F)c2c1=O`, in test [1], the outcome was Active. In addition, the Time in test [2] came to 18 days. Besides, the inhibition in vivo at 30 mg/kg in test [3] amounted to 77.4%. Further, the outcome in test [4] was inactive. For the same compound, the survival at 30 mg/kg in [5] was found to be 66.7%. Also, the EC50 in test [6] was 4.42 nM.

The term IC50 denotes the midpoint of a concentration-inhibition curve. A high value points to lower potency. The Kd is the free concentration of one partner at which half of the binding sites on the other are occupied at equilibrium, for simple one-to-one binding. Consider `Cc1c(-c2ccc(Cc3ccc(OC(F)(F)F)cc3)cc2)[nH]c2cccc(F)c2c1=O`, for which the result in test [7] and in test [20] was Active. For the same compound, the inhibition result in test [8] is “Active”. The Time was determined as 16 days in test [9], 17 days in test [17] and 28 days in test [24]. For the same compound, the IC50 was determined as 9.74 nM in test [10]; 31.7 nM in [11]; 123 nM in test [14]; 17.1 nM in [15]; 16.7 nM in test [16]; 3.73 nM in test [21]. Besides, the results for the “fractional inhibitory concentration index (FICI)” value in test [12], in [19] and in test [22] were 2.33, 0.56 and 1.52, respectively. For the same compound, the fold change (FC) in test [13] is 7. Further, in test [18], the Kd amounted to 37200 nM. The EC50 in test [6] was 5.92 nM. The inhibition in vivo at 10 mg/kg in test [23] turned out to be 98.4%.
